Hits are enriched below; roughly 1.6% of the tested compounds scored in any of these assays.
TCR-CD3 inh: blocks the human TCR-CD3 interaction; TAMRA-labeled TCR probe fluorescence, biochemical; inhibition, % at 9.4 µM; actives 0.37% (n = 360,000); AID 651800;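 note: recombinant mutant TCR 2C K166C tagged with TAMRA read by polarization; 0% = receptor in buffer alone and 100% = receptor with positive control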
PABP FP inh: blocks human PABP binding to poly(A) RNA; P11940; calls only at 35 µM; actives 1% (n = 290,000); fluorescence polarization; call rule not given here;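 note: calls also rest on retests at 20 µM and on dose response follow-up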
RBBP9 inh: blocks human serine hydrolase RBBP9; recombinant RBBP9, FP-Rh probe fluorescence polarization; inhibition, % at 7.94 µM; actives 0.2% (n = 220,000); AID 1515;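 active = inhibition above the campaign mean of all tested compounds plus 3 SD, cut at about 14% in these data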;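 note: plate controls were DMSO wells with RBBP9 for no effect and wells lacking RBBP9 protein for full effect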
Target sequence (O75884 whole entry, looked up): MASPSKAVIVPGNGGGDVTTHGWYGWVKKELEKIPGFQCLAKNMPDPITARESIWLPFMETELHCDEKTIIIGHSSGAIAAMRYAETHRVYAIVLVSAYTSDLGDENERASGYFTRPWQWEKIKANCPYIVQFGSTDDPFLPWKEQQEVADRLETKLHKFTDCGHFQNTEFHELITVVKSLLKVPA
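System: RBBP9 protein | Quantity: 2.5 µM RBBP9 dispensing solution, before mixing | Reagent: FP-Rh probe, 375 nM dispensing solution | Timing: Enzyme-compound preincubation 30 min, then probe labeling 45 min, 25 °C | Measured by: Fluorescence polarization | Read-out: % inhibition | Replication: One well per compound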
MLLE-PAM2 inh: inhibitors of microRNA-mediated deadenylation, human PABP1 MLLE binding; GST-MLLE / FITC-PAM2 fluorescence polarization; inhibition, % at 20 µM; actives 0.36% (n = 360,000); AID 588489; in the data active = inhibition above about 35%, passing the limit was not always enough;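 note: plate controls were DMSO wells with GST-MLLE for no effect and wells lacking GST-MLLE protein for full effect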
eIF4H inh: inhibitors of RNA binding by human eIF4H. Q15056. eIF4H fluorescence polarization binding assay. inhibition, % at 35 µM. actives 0.94% (n = 290,000); call rule not given here;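 note: calls also rest on retests at 20 µM and on dose response follow-up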
BSA probe FL: counter-screen for TCR-CD3 interaction inhibitors: BSA probe | shares compounds with TCR-CD3 inh | TAMRA-labeled BSA probe fluorescence counterscreen | inhibition, % at 9.4 µM | actives 10% (n = 1,200); in the data active = inhibition above about 23%;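 note: 0% = buffer low control and 100% = reference high control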
TCR-CD3 conf: TCR-CD3 interaction inhibition, confirmation; shares compounds with TCR-CD3 inh; TAMRA-labeled TCR probe fluorescence binding assay; inhibition, % at 9.4 µM; actives 48% (n = 1,200); AID 652036
Numbers without * were called inactive; i = inactive; ? = inconclusive; · = no result shown; + = active, no number. Cut-off read from the data, not from the text of the source, unless noted: active = inhibition above about 19%; inactive = the rest.

SMILES	TCR-CD3 inh	PABP FP inh	RBBP9 inh	MLLE-PAM2 inh	eIF4H inh	BSA probe FL	TCR-CD3 conf
Cc1cc(C(=O)N/N=C/c2cc(Cl)cc([N+](=O)[O-])c2O)n[nH]1	28*	i	0	11	1	-6	34*
CCCCOCC1CN(CCCC)S(=O)(=O)c2c(cccc2N2CCCC2)O1 (stereo not given)	0	·	·	·	·	·	·
COC(=O)[C@]12C[C@H](CC(=O)NCCc3ccccc3OC)C(=O)N(CCC3=CCCCC3)C1=C[C@H](C(C)(C)C)O[C@@H]2C	6	·	·	·	·	·	·
Cc1cc2c(c(=O)o1)C(c1ccc([N+](=O)[O-])o1)C(C#N)=C(N)O2 (stereo not given)	38*	+	1	14	93*	5	11
COCc1[nH]nc2c1C(c1cccc(C(F)(F)F)c1)N(c1ccccc1)C2=O (stereo not given)	-2	·	·	·	·	·	·
CN(C)c1ncc(C2=C(Cl)C(=O)C(N3CCCC3)=C(Cl)C2=O)s1	22*	·	12	41*	·	-15	7
Nc1[nH]c(C(=O)c2ccccc2)c(-c2ccccn2)c1C(=O)c1c[nH]c2ccc(F)cc12	-1	·	·	·	·	·	·
COc1cc(/C=C2\CC/C(=C\c3cc(OC)c(O)c(OC)c3)C2=O)cc(OC)c1O	38*	i	19*	-149	56	-26	41*
CC(=O)c1ccc(OCC(=O)OC(C)C(=O)NC2CCCCC2)cc1 (stereo not given)	6	·	·	4	·	·	·
CCOc1ccc(NS(=O)(=O)c2ccc(C(=O)NNC(=O)c3ccccc3O)cc2)cc1	23*	·	·	7	·	-9	23*
Cc1cc(N2CCN(C(=O)OC(C)(C)C)C[C@H]2C)ccc1N1CCN(Cc2ccccc2)[C@@H](C)C1	7	·	·	·	·	·	·
CC(C)C[C@@H]1COc2cc(NCCCN3CCOCC3)ccc2S(=O)(=O)N1	-6	·	·	·	·	·	·
COc1cc([N+](=O)[O-])cc(/C=N/NC(=O)c2cc(-c3ccccc3)nc3ccccc23)c1O	24*	i	-8	-125	4	10	8
C[C@H](O)[C@@H]1CN2CCc3c([nH]c4ccccc34)[C@@H]2C[C@@H]1N(C)CC1CCCCC1	3	·	·	·	·	·	·
CCCCN(CC)c1nc(N)c(C#N)c(CC#N)c1C#N	-4	i	-3	-22	39	·	·
C[C@@H]1C=CCCO[C@]12C(=O)N(Cc1ccccc1C(F)(F)F)c1cccc(Br)c12	-5	·	·	·	·	·	·
Cc1ccc(C)c(N(CC(=O)N/N=C/c2ccc(-c3ccc([N+](=O)[O-])cc3)o2)S(=O)(=O)c2ccccc2)c1	0	i	-9	-36	?	·	·
C[C@@H]1CN([C@H](C)CO)C(=O)c2cc(NC(=O)Nc3cccc4ccccc34)ccc2O[C@H]1CN(C)Cc1ccc(C(F)(F)F)cc1	25*	·	·	1	·	-2	4
CN(CC(=O)Nc1ccc(F)cc1)C(=O)COC(=O)c1ccc(=O)n(Cc2ccccc2)n1	87*	·	·	6	·	2	3
Cc1cc(=O)oc2cc(OCC(=O)N/N=C/c3cc([N+](=O)[O-])ccc3O)ccc12	48*	i	2	8	91	-14	51*
CC(O)CNc1nc2sc3c(c2c(=O)n1Cc1ccco1)CCCCC3 (stereo not given)	0	i	-6	-3	0	·	·
O=C(/C=C/c1ccc(O)c(O)c1)NC(=O)c1ccccc1O	24*	i	·	-5	38	-18	21*
O=C(N[C@H](Cc1ccccc1)C(=O)NCCCc1ccccc1)[C@H]1O[C@@H](n2ccc(=O)[nH]c2=O)[C@H](O)[C@@H]1O	3	·	·	·	·	·	·
COc1ccc(OC)c(-c2oc3ccccc3c(=O)c2O)c1	-7	i	-10	20	-7	·	·
COC(=O)c1cc2c(c3c4cc(OC)ccc4n(S(=O)(=O)c4ccc(OC)cc4)c13)C(=O)N(Cc1ccccc1OC)C2	6	·	·	·	·	·	·
SMILES	TCR-CD3 inh	PABP FP inh	RBBP9 inh	MLLE-PAM2 inh	eIF4H inh	BSA probe FL	TCR-CD3 conf
CCCN1C(=O)c2[nH]nc(-c3ccccc3)c2C1c1ccc(F)cc1 (stereo not given)	0	·	·	·	·	·	·
CCOc1cccc(/C=N/NC(=S)Nc2cc(S(=O)(=O)N3CCOCC3)ccc2N2CCOCC2)c1O	21*	i	-3	12	3	-2	3
COc1cccc(/C=C2/SC(=S)N(CC(=O)NNC(=O)c3ccccc3OC)C2=O)c1	17	i	·	1	-2	·	·
CC(C)[C@@H](C(=O)N[C@@H](CCc1ccc(O)cc1)C(=O)O)N(C)C(=O)[C@H](CO)NC(=O)[C@@H](O)[C@H](N)CCCCCCCCl	-6	·	·	-5	·	·	·
NC(=O)[C@@H]1CCCN1C(=O)[C@H](CCc1ccccc1)NC(=O)[C@H]1O[C@@H](n2cnc3c(N)ncnc32)[C@H](O)[C@@H]1O	-4	·	·	·	·	·	·
O=C(Cc1nnc(NC(=O)c2ccccc2)s1)N/N=C/c1ccco1	19*	+	0	-13	82	-6	4
C#CCOCCOCCOCCNc1nc(N2CCOCC2)nc(N2CCN(C(=O)[C@H](Cc3ccc(O)cc3)n3cc([C@@H](N)C(C)CC)nn3)CC2)n1 (stereo not given in full)	20*	i	-3	1	-4	-5	2
COc1ccc(S(=O)(=O)N2CCCc3nc(-c4ccc(F)cc4)ccc32)cc1	7	·	·	·	·	·	·
Cc1ccc2nc(-c3ccc(O)c(O)c3)cn2c1	54*	i	·	4	23	-3	28*
O=C(CN(c1cccc(Br)c1)S(=O)(=O)c1ccccc1)N/N=C/c1cc([N+](=O)[O-])ccc1O	30*	·	·	-5	·	-16	28*
CCN(CC)c1ccc(NC(=O)COc2ccccc2C#N)cc1S(=O)(=O)Nc1ccccc1OC	21*	i	-7	30	2	2	9
COc1ccc(-c2cnnn2-c2ccc(NC(=O)c3ccc(S(=O)(=O)N4CCCCC4)cc3)cc2)cc1OC	19*	i	-34	-9	5	7	23*
CCOC(=O)c1ccc(CC(=O)c2ccc(O)c(O)c2O)o1	21*	i	-16	13	57	-15	21*
O=C(N/N=C/c1c(O)n(Cc2ccco2)c(=O)[nH]c1=O)c1ccccc1	23*	i	1	-53	10	-2	20*
CCOC(=O)[C@@H]1CSCCS(=O)(=O)N1Cc1ccc(C(F)(F)F)cc1	-1	·	·	·	·	·	·
COc1ccc(S(=O)(=O)N2CCCc3nc(C)c(C)cc32)cc1	-1	·	·	·	·	·	·
C[C@@H]1CN([C@@H](C)CO)C(=O)CCCn2cc(nn2)CO[C@H]1CN(C)C(=O)Nc1ccc(C(C)(C)C)cc1	3	·	·	·	·	·	·
COc1ccc(Cn2c(C)cc(O)cc2=O)cc1	5	·	·	·	·	·	·
Cc1ccc2nc(-c3cccc(Br)c3)c(Cc3ccccc3)n2c1	114*	·	·	-19	·	0	-1
Cc1ccc(C)c(N(CC(=O)Nc2ccc(-c3nc4ccc(C)cc4s3)cc2)S(C)(=O)=O)c1	20*	i	-7	0	4	9	15

Bioassay records deposited in PubChem by several laboratories.
